Ecoli tolC: growth inhibitors of E. coli BW25113 tolC mutant | OD615 | growth inhibition, % at 10 µM (by protocol) | actives 2.2% (n = 65,000);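 active = growth inhibition at or above a cutoff equal to the mean over every tested compound plus 3 SD, cut at about 60% in these data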;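 note: growth measured after 20 h incubation at 37 °C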
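Test system: E. coli BW25113 ΔtolC::kan bacteria | Medium: Kanamycin-containing LB broth (50 µg/mL) | Dosing: One dose of 10 µM final | Times: 20 h incubation with compound, 37 °C | Detection: Optical density read at 615 nm | Read-out basis: Percent growth inhibition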
PostGolgi yeast: growth inhibition of a yeast mutant, post-Golgi transport screen. post-Golgi transport phenotypic cell assay. inhibition, % at 10 µM. actives 0.9% (n = 98,000);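 note: yeast cells grown in 1536-well plates; yeast grown about 18 h at 30C before absorbance read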
PostGolgi ctrl: growth of the yeast control strain, post-Golgi counter-screen. efflux-deficient yeast background strain, growth absorbance A615, 16 h. inhibition, % at 10 µM. actives 5% (n = 98,000)
Ecoli WT expand: growth inhibitors of E. coli BW25113 wild type. OD600 absorbance. growth inhibition, % at 100 µM. actives 0.15% (n = 98,000). AID 710;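 active = growth inhibition above about 50% at one test dose, limit read from the data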;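 note: growth measured after 20 h incubation at 37 °C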
Starred values were filed as active, the others as inactive; . = no result shown. A selection: hits, their analogues and other compounds. The true share with any hit is near 6.3%. Cut-off read from the data, not from the text of the source, unless noted: active = inhibition above about 30%; inactive = the rest.

SMILES | Ecoli tolC | PostGolgi yeast | PostGolgi ctrl | Ecoli WT expand
O=C(Nc1ccc(C(F)(F)F)cc1)c1cccn(Cc2ccc3c(c2)OC(F)(F)O3)c1=O | . | -5 | 21 | -10
CN(CC1COc2ccccc2O1)c1nc(-c2cccnc2)nc2ccccc12 (stereo not given) | 24 | 6 | 70* | 4
Nc1c(C(=O)NCCc2ccccc2)c2nc3ccccc3nc2n1CCN1CCOCC1 | 90* | 50* | 40* | -23
CCC(C)NC(=O)c1c(N)n(CC2CCCO2)c2nc3ccccc3nc12 (stereo not given) | 4 | 0 | 56* | -16
Cc1ccc(-n2c(-c3cccs3)nc3ccccc3c2=O)cc1 | . | -2 | 23 | 5
CCCCn1c(N)c(C(=O)NCCN2CCOCC2)c2nc3ccccc3nc21 | 12 | 2 | 8 | 10
O=c1[nH]c(=O)n(C2CCCCCC2)c(O)c1C=NCCCN1CCOCC1 | -19 | 2 | -8 | -2
CC(c1ccccc1)n1cncc1C(=O)N1CCCC1=O (stereo not given) | 3 | 2 | -4 | 2
C=Cn1c(P(=S)(N2CCOCC2)N2CCOCC2)cc2c1CCCC2 | 10 | -10 | 27 | -5
CCOC(=O)CCN=Cc1c(O)n(-c2ccc(Br)cc2)c(=O)[nH]c1=O | -4 | 1 | 19 | 4
CCCCn1c(O)c(C=NCCCN(CC)CC)c(=O)[nH]c1=O | -24 | 5 | 46* | 0
CC(=O)OC1C2CCC1C(N1CCCC1)CC2 (stereo not given) | . | -1 | 3 | -2
COCCOC(=O)c1c(C)oc2ccc(OC(=O)N(C)C)cc12 | -2 | 8 | 11 | 2
CC(C)CCNC(=O)c1c(N)n(CC2CCCO2)c2nc3ccccc3nc12 (stereo not given) | . | -2 | 57* | -10
CCOc1cc2[nH]c(=S)n(CCCC(=O)N3CCC4(CC3)OCCO4)c(=O)c2cc1OCC | 10 | 6 | 39* | 4

High-throughput results from PubChem.
